Test results as given in ChEMBL document CHEMBL4396869, “Design and Synthesis of Selective Phosphodiesterase 4D (PDE4D) Allosteric Inhibitors for the Treatment of Fragile X Syndrome and Other Brain Disorders” (J Med Chem, 2019).
Calls of active or inactive are those of the source. No cut-off for these calls is given here.

What was measured:
[1] = (§1) Inhibition of recombinant human His6-tagged PDE4D7 UCR1 S129D mutant expressed in baculovirus infected Sf9 insect cells using cAMP as substrate preincubated for 5 to 10 mins followed by substrate addition and measured for 10 mins by yeast myokinase/pyruvate kinase/lactate dehydrogenase-coupled fluorescence assay
[2] = biological target: 3',5'-cyclic-AMP phosphodiesterase 4B (Homo sapiens, UniProt Q07343, S133D); assay: as §1, with “PDE4B1” for “PDE4D7”, “S133D” for “S129D”
3',5'-cyclic-AMP phosphodiesterase 4B, sequence (Q07343 whole entry S133D): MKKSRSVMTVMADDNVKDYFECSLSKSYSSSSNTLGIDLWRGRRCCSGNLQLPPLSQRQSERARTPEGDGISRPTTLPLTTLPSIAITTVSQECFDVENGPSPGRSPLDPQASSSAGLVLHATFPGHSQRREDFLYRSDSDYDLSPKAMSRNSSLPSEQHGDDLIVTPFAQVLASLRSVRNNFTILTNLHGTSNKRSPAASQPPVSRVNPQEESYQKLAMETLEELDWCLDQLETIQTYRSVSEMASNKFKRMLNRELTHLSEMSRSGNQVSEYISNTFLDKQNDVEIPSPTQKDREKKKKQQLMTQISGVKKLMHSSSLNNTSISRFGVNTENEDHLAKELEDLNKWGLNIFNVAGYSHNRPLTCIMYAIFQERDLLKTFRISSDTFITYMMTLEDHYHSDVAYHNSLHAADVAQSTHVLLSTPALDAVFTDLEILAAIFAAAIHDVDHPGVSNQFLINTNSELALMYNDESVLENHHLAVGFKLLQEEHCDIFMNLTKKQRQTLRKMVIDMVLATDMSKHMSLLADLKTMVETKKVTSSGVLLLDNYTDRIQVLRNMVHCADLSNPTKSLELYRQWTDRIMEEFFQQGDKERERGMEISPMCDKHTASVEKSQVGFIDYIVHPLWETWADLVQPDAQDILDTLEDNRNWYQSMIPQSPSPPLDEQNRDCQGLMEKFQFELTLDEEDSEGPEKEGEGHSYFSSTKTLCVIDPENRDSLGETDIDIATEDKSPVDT

[3] = as §1, with “human wild-type” for “human”, “domain (S129 residues)” for “S129D mutant”
Homo sapiens [4] = species: Homo sapiens; assay: Selectivity ratio of IC50 for recombinant human His6-tagged PDE4B1 UCR1 S133D mutant expressed in baculovirus infected Sf9 insect cells to IC50 for recombinant human His6-tagged PDE4D7 UCR1 S129D mutant expressed in baculovirus infected Sf9 insect cells
Homo sapiens [5] = species: Homo sapiens; assay: Selectivity ratio of IC50 for recombinant human wild-type His6-tagged PDE4D7 UCR1 domain (S129 residues) expressed in baculovirus infected Sf9 insect cells to IC50 for recombinant human His6-tagged PDE4D7 UCR1 S129D mutant expressed in baculovirus infected Sf9 insect cells
Mus musculus [6] = assay: Memory enhancement effect in ICR mouse assessed as improvement in novel object discrimination at 0.1 mg/kg, ip […] measured for 5 mins by open field test; format: functional, organism-based
Outline: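 Male ICR mice (25–30 g) in open field box; habituation 10 min day 1, training with two identical objects 5 min day 2, test with familiar and novel object 5 min day 3 (24 h delay). Exploration times recorded; discrimination index d2 = (b − a)/(a + b). Oral dosing in 5% DMSO, 5% Solutol in PBS; rolipram given parenterally.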

Mus musculus [7] = assay: Induction of emesis in ICR mouse assessed as reduction in ketamine/xylazine-induced duration of anesthesia at 0.1 mg/kg, ip pretreated for 15 mins followed by ketamine/xylazine addition; format: organism-based; conditions: in vivo
Outline: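 Male ICR mice, 25–30 g. Test agents given by oral gavage in 5% DMSO, 5% Solutol in PBS, or rolipram IP; ketamine (80 mg/kg) plus xylazine (10 mg/kg) IP given 30 min after PO or 15 min after IP dosing. Endpoint: time from loss to return of righting reflex.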

Molecule `NC(=O)Cc1ccc(Cc2cc(-c3cccc(Cl)c3)nc3c2CCC3)cc1` has an IC50 [1] of 8.6 nM, an IC50 [2] of 137 nM and an IC50 [3] of 810 nM.

With `NC(=O)Cc1ccc(S(=O)(=O)c2cc(-c3cccc(Cl)c3)nc3c2CCC3)cc1` the IC50 [1] was 475 nM and the IC50 [2] was 3830 nM.

Work on `CCc1cc(Oc2ccc(CC(N)=O)cc2)nc(-c2cccc(Cl)c2)n1` yielded an IC50 [1] of 35 nM, an IC50 [2] of 953 nM and an IC50 [3] of 2430 nM.

Work on `O=C(O)Cc1ccc(Nc2cc(-c3cccc(Cl)c3)nc3c2CCC3)cc1` yielded an IC50 [1] of 1160 nM, an IC50 [2] of 1640 nM and a Ratio IC50 (Homo sapiens [4]) of 1.

`CCc1cc(Oc2ccc(CCO)cc2)nc(-c2cccc(Cl)c2)n1` showed an IC50 [1] of 1.8 nM, an IC50 [2] of 58 nM and an IC50 [3] of 251 nM.

`CCc1nc(Nc2ccc(CCO)cc2)nc(-c2cccc(Cl)c2)n1` showed an IC50 [1] of 0.5 nM, an IC50 [2] of 24 nM and a Ratio IC50 (Homo sapiens [5]) of 204. It also gave a Ratio IC50 (Homo sapiens [4]) of 48 and an IC50 [3] of 102 nM.

For `CN(c1ccc(CC(N)=O)cc1)c1cc(-c2cccc(Cl)c2)nc2c1CCC2`, the IC50 [1] was 733 nM and the IC50 [2] was 3290 nM.

`OCCc1cccc(Nc2cc(-c3cccc(Cl)c3)nc3c2CCC3)c1` gave an IC50 [1] of 226 nM, an IC50 [2] of 1420 nM and an IC50 [3] of 6320 nM.

Molecule `NC(=O)CCc1ccc(Nc2cc(-c3cccc(Cl)c3)nc3c2CCC3)cc1` has an IC50 [1] of 35 nM, an IC50 [2] of 166 nM and an IC50 [3] of 1280 nM.

Molecule `CCc1nc(Nc2ccc(CCCO)cc2)nc(-c2cccc(Cl)c2)n1` has an IC50 [1] of 0.2 nM, an IC50 [2] of 11 nM and an IC50 [3] of 27 nM.

With `COc1ccc(C2CNC(=O)C2)cc1OC1CCCC1` (stereo unspecified) [ROLIPRAM] the Activity (Mus musculus [6]) was “Active” and the Activity (Mus musculus [7]) was “Toxic”.

Molecule `CCc1nc(Nc2ccc(C(C)C(=O)O)cc2)nc(-c2cccc(Cl)c2)n1` (stereo unspecified) has an IC50 [1] of 96 nM, an IC50 [2] of 1090 nM and a Ratio IC50 (Homo sapiens [4]) of 11. For the same molecule, the IC50 [3] was over 10000 nM.

Work on `CCc1nc(Nc2ccc(C(=O)O)cc2)nc(-c2cccc(Cl)c2)n1` yielded an IC50 [1] of 213 nM, an IC50 [2] of 241 nM and a Ratio IC50 (Homo sapiens [5]) of 2. The Ratio IC50 (Homo sapiens [4]) was 1 and the IC50 [3] was 482 nM.
